Screens: PubChem, several laboratories
MT1-MMP txn act = MT1-MMP promoter transcription activation; HT1080 MT1-MMP promoter luciferase reporter, luminescence, overnight; active compounds read high; activation factor at 10 µM; 86,000 compounds, 0.16% hits;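 active means activation factor of at least 2 for MT1-MMP transcription at 10 µM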
HEK293 NFkB inh = inhibitors of the PMA/ionomycin-induced NF-kB reporter in HEK293 cells; 62,000 compounds, 0.21% hits; inhibition, % at 3 µM; AID 465; HEK-293 NF-kB luciferase reporter, luminescence;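 active means inhibition above the mean of all tested compounds plus 3 SD, cut at about 40% in these data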
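System: NF-kB luciferase reporter HEK-293 cells | Replication: Single test | Control set: DMSO vs reference inhibitor | Evaluation: % inhibition | Schedule: 1 h pretreatment, 16 h stimulation, 37 °C | Probe or stimulus: PMA with ionomycin | Compound dosing: One dose, 3 µM | Detection: Luciferase luminescence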
Jurkat tox 60K = reduces viability or proliferation of Jurkat cells; Jurkat E6.1 viability, ATP luminescence, 48 h; inhibition, % at 4 µM; 56,000 compounds, 1.2% hits;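 active means inhibition above the mean inhibition of all tested compounds plus 3 SD, cut at about 28% in these data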
RORA act = activators of human nuclear receptor RORA; P35398; CHO-K1 Gal4-RORA LBD luciferase reporter, luminescence; percent increase over mock-subtracted basal signal; activation, % at 10 µM; 65,000 compounds, 1.5% hits; AID 560;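 active means activation above the mean of all tested compounds plus 3 SD, cut at about 49% in these data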
Target sequence (P35398 whole entry, looked up, the tested form may be a part): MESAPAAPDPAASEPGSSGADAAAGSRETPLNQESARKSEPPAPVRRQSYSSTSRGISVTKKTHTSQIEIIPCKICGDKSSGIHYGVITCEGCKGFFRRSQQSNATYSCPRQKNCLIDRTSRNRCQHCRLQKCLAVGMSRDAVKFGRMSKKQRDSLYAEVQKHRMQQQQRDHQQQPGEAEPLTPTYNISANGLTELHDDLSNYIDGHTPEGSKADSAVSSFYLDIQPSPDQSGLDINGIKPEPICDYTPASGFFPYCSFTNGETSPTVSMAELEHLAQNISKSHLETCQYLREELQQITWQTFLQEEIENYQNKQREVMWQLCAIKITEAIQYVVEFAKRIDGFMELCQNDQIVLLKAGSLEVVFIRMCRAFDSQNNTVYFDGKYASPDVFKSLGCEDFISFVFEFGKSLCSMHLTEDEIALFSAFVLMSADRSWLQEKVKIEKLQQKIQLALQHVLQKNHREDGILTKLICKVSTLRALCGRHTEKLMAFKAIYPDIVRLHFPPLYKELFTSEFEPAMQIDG
SF1 activator = activators of human nuclear receptor SF-1; AID 522; Q13285; CHO-K1 Gal4-SF-1 LBD luciferase reporter; % increase over DMSO SF-1-specific signal; 65,000 compounds, 1.9% hits; activation, % at 10 µM;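 active means activation above the mean activation of all tested compounds plus 3 SD, cut at about 50% in these data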
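Test system: CHO-K1 cells with Gal4–hSF-1 LBD chimera plus Gal4-driven luciferase; Input: 4,000 cells/well; Compound: 10 µM only; Times: 20 h compound treatment, 37 °C; Measured by: steady-glow luciferase luminescence, read after 15 min reagent incubation; Measure: percent activation versus DMSO; Control set: DMSO and mock-transfected background; Replicates: one test per compound.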
Of the large screens only hits and unclear results are named; the others gave an inactive call. Shown are actives, neighbours in structure and some others; about 2.9% of the full set was active somewhere.

COc1ccc(-c2cn3ccc4ccccc4c3n2)cc1	MT1-MMP txn act 2.5 (no result: HEK293 NFkB inh, Jurkat tox 60K, RORA act, SF1 activator)
Cc1ccc(O)c(-c2cc(-c3cccc(F)c3)n[nH]2)c1	MT1-MMP txn act 2.1 (no result: HEK293 NFkB inh, Jurkat tox 60K, RORA act, SF1 activator)
O=c1c(-c2ccccc2)n[nH]c2ccccc12	SF1 activator 75
CCOC(=O)c1ccccc1NC(=O)CSc1nc2ccccc2o1	none
C=CCn1c(=O)c(C(=O)Nc2nnc(C)s2)c(O)c2ccccc21	none
CCOc1ccc2nc(N3CCC(C(=O)N4CCN(c5ncccn5)CC4)CC3)sc2c1	RORA act 70
COC(=O)c1cc(-c2ccccc2)n(CCNC(=O)CCCCCN2C(=O)NC(c3ccc(-c4ccccc4)cc3)C(C(=O)OCc3ccccc3)=C2C)c1C (stereo not drawn)	none (no result: HEK293 NFkB inh, Jurkat tox 60K, RORA act, SF1 activator)
Oc1ccc(-c2cccc(-c3ccc(O)cc3)n2)cc1	RORA act 52
O=C(Nc1ccc(NC(=O)C2CC2)nc1)c1ccco1	SF1 activator 51.0
CSc1ccc2[nH]c(=O)cc(C)c2c1	none
Cc1cccc(-n2ncc3c(NCCCO)ncnc32)c1	RORA act 83, SF1 activator 67
c1csc(-c2nc3nc4ccccc4nc3n2Cc2ccc3c(c2)OCO3)c1	SF1 activator 63.2
COc1cccc(-c2cc(C(=O)N3C(C)CCCC3C)no2)c1 (stereo not drawn)	RORA act 67 (no result: MT1-MMP txn act, Jurkat tox 60K)
CCCc1cc(C(=O)NC2CCCCC2)no1	SF1 activator 54.1
O=S(=O)(c1ccc(Oc2ccc(S(=O)(=O)N3CCOCC3)cc2)cc1)N1CCOCC1	none
CCOC(=O)N1CCN(C(=O)c2cc(-c3ccc(OCC)cc3)nc3ccccc23)CC1	Jurkat tox 60K 86.7, RORA act 135.7, SF1 activator 70.8
CCOc1ccc(-c2nc(C#N)c(NCC3CCCO3)o2)cc1 (stereo not drawn)	none (no result: HEK293 NFkB inh, Jurkat tox 60K, RORA act, SF1 activator)
C=CCNc1ncnc2c1cnn2-c1cccc(C)c1	RORA act 55
CCOc1ccc2nc(N3CCC(C(=O)N4CCN(c5ccccn5)CC4)CC3)sc2c1	Jurkat tox 60K 35, RORA act 73
O=C(/C=C/Nc1ccc(F)c(Cl)c1)c1ccco1	RORA act 62.5, SF1 activator 55.3
Cc1cc(NC(=O)CSc2nc(-c3ccco3)cc(C(F)(F)F)n2)n(-c2ccccc2)n1	Jurkat tox 60K 32.6
COc1cccc(-c2nnc3sc(-c4cccs4)nn23)c1	SF1 activator 70 (no result: HEK293 NFkB inh, Jurkat tox 60K)
COc1ccc2c(c1)S/C(=C\C(=O)c1ccncc1)N2C	RORA act 57.6
O=C(c1ccco1)N1CCN(C(=O)N2c3ccccc3Sc3ccccc32)CC1	Jurkat tox 60K 98
O=C(NCc1cccnc1)C1CCCN(Cc2cnn(-c3ccccc3)c2-n2cccc2)C1 (stereo not drawn)	none (no result: HEK293 NFkB inh, Jurkat tox 60K, RORA act, SF1 activator)
Cn1nc(-c2ccccc2F)c2cc(C(=O)Nc3ccc4c(c3)OCCO4)sc21	none (no result: HEK293 NFkB inh, Jurkat tox 60K, RORA act, SF1 activator)
Cc1ccc(NC(=O)c2c(C)nc(Nc3nc4ccccc4o3)nc2C)cc1	none
CCN(CC)S(=O)(=O)c1cccc(C(=O)Nc2nc3cc4c(cc3s2)OCCO4)c1	Jurkat tox 60K 36
CC(C)(C)c1ccc(-c2nc(-c3ccncc3)no2)cc1	none (no result: MT1-MMP txn act)
Cn1c(C(=O)Nc2ccccc2)cc2sccc21	MT1-MMP txn act 2.2 (no result: HEK293 NFkB inh, Jurkat tox 60K, RORA act, SF1 activator)
O=C(NCCc1c[nH]c2ccccc12)[C@@H]1C[C@H]1[C@@H](NP(=O)(c1ccccc1)c1ccccc1)c1ccccc1	none (no result: HEK293 NFkB inh, Jurkat tox 60K, RORA act, SF1 activator)
O=C(OCC(=O)N1CCCCCC1)c1cccs1	SF1 activator 55
COc1cc(-c2nc(-c3cccc(C)c3)no2)cc(OC)c1OC	none
O=C(Oc1ccc2c(c1)OCO2)c1cc2c(s1)CCC2	Jurkat tox 60K 43
Cn1c(SCC(=O)c2ccc(F)cc2)nnc1-c1cnccn1	MT1-MMP txn act 2.8
O=C(Cc1ccc(-n2cccc2)cc1)NCc1cccs1	Jurkat tox 60K 71
COC(=O)c1ccc(NC(=O)c2cc3sccc3n2C)cc1	none (no result: HEK293 NFkB inh, Jurkat tox 60K, RORA act, SF1 activator)
CCCCC(=O)Nc1ccc(C(=O)N2CCC(C(=O)OCC)CC2)cc1	none (no result: HEK293 NFkB inh, Jurkat tox 60K, RORA act, SF1 activator)
Cc1nonc1NC(=O)c1ccc(Cl)c(S(=O)(=O)N2CCCCC2)c1	none
CS(=O)(=O)c1ccc2nc(NC(=O)CCC(=O)c3cccs3)sc2c1	none
CCCCN1CCc2c([nH]c3ccc(C)cc23)C1=O	RORA act 51, SF1 activator 51
O=C1C(=O)N(CCCN2CCOCC2)C(c2cccs2)/C1=C(/O)c1ccc2c(c1)OCO2 (stereo not drawn)	none (no result: Jurkat tox 60K)
Cc1cc(=O)oc2cc(OCC(=O)N3c4ccccc4CC3C)ccc12 (stereo not drawn)	Jurkat tox 60K 72.0
Cn1c(=O)c(C(=O)Nc2ccccn2)c(O)c2ccccc21	none
COc1ccc(-c2nc(-c3ccccc3OC)no2)cc1OC	RORA act 56
CCn1cc(C(=O)OCC(=O)Nc2ccc(S(=O)(=O)N3CCCC3)cc2)c(=O)c2ccc(C)nc21	none
Cc1nc(NCc2ccco2)c2c3c(sc2n1)CCC3	Jurkat tox 60K 36.3
O=C(Nc1nc(-c2ccc3c(c2)OCCO3)cs1)c1ccc(S(=O)(=O)N2CCCCC2)cc1	Jurkat tox 60K 72.4
Cc1cc(NC(=O)NC(=O)c2cccc(OC(F)(F)C(F)F)c2)n[nH]1	RORA act 52, SF1 activator 81
Cn1nnnc1SCCOc1ccc(C#N)cc1	none
CC(C)CNC(=O)c1cc(-c2ccc(Cl)c(Cl)c2)on1	none
CCC(C)(C)n1nnnc1C(c1ccc(C)cc1)N(Cc1ccco1)Cc1cccs1 (stereo not drawn)	none (no result: HEK293 NFkB inh, Jurkat tox 60K, RORA act, SF1 activator)
O=C(O)c1ccc(N2CCCCC2)cc1	none
COc1cccc(-c2nnc3sc(-c4ccco4)nn23)c1	SF1 activator 50 (no result: HEK293 NFkB inh, Jurkat tox 60K)
O=C(CN1CCOCC1)Nc1nc(-c2ccc3c(c2)CCN3S(=O)(=O)c2ccccc2)cs1	none
COc1ccc(-c2nc(CS(=O)CC(=O)NCc3ccco3)c(C)o2)cc1 (stereo not drawn)	none
COc1cc(NC(=O)C2CCCCC2)c(OC)cc1NC(=O)CCC(=O)NCc1ccco1	none
Cn1c(CN2CCCCC2)nc2cc(NC(=O)c3ccc(Cl)cc3)ccc21	none (no result: HEK293 NFkB inh, Jurkat tox 60K, RORA act, SF1 activator)
O=C(Nc1ccc(NC(=O)c2ccco2)nc1)c1cccnc1	SF1 activator 54.8
O=C(Cc1ccc(Br)cc1)c1ccc(O)cc1O	SF1 activator 84
CCOC(=O)N1CCN(c2nc(C)c3c(n2)CC(C)CC3=O)CC1 (stereo not drawn)	none
N#Cc1c(/N=C/c2cccs2)sc2c1CCC2	none
CS(=O)(=O)N1CCc2cc(-c3csc(NC(=O)Cc4cccs4)n3)ccc21	Jurkat tox 60K 69.7
CCCCOC(=O)C(C)Oc1ccc(=O)n(-c2ccccc2)n1 (stereo not drawn)	RORA act 57.3
COc1ccc(CNC(=O)C(c2ccco2)N(C(=O)c2csnn2)c2cccc(C)c2C)cc1 (stereo not drawn)	none (no result: HEK293 NFkB inh, Jurkat tox 60K, RORA act, SF1 activator)
CC(=O)C1=C(C)NC(SCC(=O)c2ccc(-c3ccccc3)cc2)=C(C#N)C1c1cccnc1 (stereo not drawn)	none (no result: HEK293 NFkB inh, Jurkat tox 60K, RORA act, SF1 activator)
O=C(COC(=O)c1cnccn1)NCc1ccccc1	none (no result: HEK293 NFkB inh, Jurkat tox 60K, RORA act, SF1 activator)
O=C(O)CCC(=O)N1CCN(c2ccc(C(=O)c3ccc(F)cc3)cc2)CC1	none
CCCc1nc2ccc(NC(=O)c3ccco3)cc2c(=O)n1Cc1ccc(Cl)cc1	none (no result: HEK293 NFkB inh, Jurkat tox 60K, RORA act, SF1 activator)
COC(=O)c1ccc(C(NC(=O)OCc2ccccc2)/C(C)=C/[C@@H](C)CO)cc1 (stereo partly drawn)	none (no result: HEK293 NFkB inh, Jurkat tox 60K, RORA act, SF1 activator)
C/C(N)=C(/C#N)C(=O)CSc1nnnn1-c1ccc(C)cc1C	Jurkat tox 60K 29.5
Cc1cc(C)n(-c2nc3ccccc3c(=O)n2OCC(=O)Nc2c(C)cccc2C)n1	none
CCOC(=O)C(C)Oc1ccc(=O)n(-c2ccccc2)n1 (stereo not drawn)	none
Cn1cnc2cc(NC(=O)c3ccc(Cl)cc3)ccc21	RORA act 79, SF1 activator 67
